Source: PubChem (several laboratories)
An excerpt weighted towards active compounds, which were near 5.3% of everything screened.
Cav3 T inh: blocks human Cav3.2 T-type calcium channel | O95180 | Cav3.2-expressing cells, Fluo-4 calcium fluorescence FDSS; stronger effect = lower value | B-score at 10 µM | 100,000 tested, 4% active;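 active = single-dose well whose peak fluorescence ratio is a statistical outlier from its plate by either plate-standardised score or position-corrected B-score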
PLK1 kinase inh: blocks human PLK1 kinase activity; recombinant PLK1 kinase, TR-FRET peptide phosphorylation; 97,000 tested, 0.53% active; P53350; AID 619; inhibition, % at 10 µM;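 active = inhibition of 50% or more in the single-concentration screen; inactive = inhibition below 50%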;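 also: 0% = DMSO max control and 100% = H-89 dihydrochloride min control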
Target sequence (P53350 whole entry, looked up): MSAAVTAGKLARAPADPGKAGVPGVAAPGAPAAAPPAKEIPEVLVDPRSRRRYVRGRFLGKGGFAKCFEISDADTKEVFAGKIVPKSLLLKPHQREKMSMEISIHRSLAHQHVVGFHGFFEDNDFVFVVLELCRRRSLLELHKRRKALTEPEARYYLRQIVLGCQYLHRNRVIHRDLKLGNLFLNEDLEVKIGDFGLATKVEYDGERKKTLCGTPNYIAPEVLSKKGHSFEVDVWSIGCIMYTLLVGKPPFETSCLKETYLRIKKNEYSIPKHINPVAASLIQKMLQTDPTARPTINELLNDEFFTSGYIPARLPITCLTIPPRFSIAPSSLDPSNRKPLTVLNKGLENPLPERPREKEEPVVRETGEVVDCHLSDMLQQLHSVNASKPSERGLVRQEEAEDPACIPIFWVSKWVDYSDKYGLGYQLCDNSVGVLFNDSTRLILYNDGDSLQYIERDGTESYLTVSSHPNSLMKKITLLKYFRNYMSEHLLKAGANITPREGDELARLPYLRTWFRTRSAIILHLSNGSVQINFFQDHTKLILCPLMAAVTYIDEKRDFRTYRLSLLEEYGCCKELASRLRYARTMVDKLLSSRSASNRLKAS
Rev-RRE block: HIV Rev-RRE protein-RNA interaction inhibition; inhibition, % at 8 µM; Rev peptide-RRE RNA binding, FRET; 97,000 tested, 0.79% active;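 active = inhibition above the screen-wide mean plus 3 SD, cut at about 35% in these data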;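 also: 0% = median DMSO wells and 100% = median Neomycin B control wells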
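System: Cy5-labelled duplex RRE RNA binding fluorescein-labelled HIV Rev peptide; Signal: fluorescein-to-Cy5 FRET, 480 nm excitation; Also added: labelled Rev peptide; Compound: one concentration, 8 µM nominal; Buffer or medium: HEPES pH 7.5 salt buffer with EDTA; Read-out: % inhibition of FRET ratio versus controls; Schedule: 5 min preincubation and 15 min binding, 25 °C.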
FAK blocker: FAK (human) kinase inhibition | AID 727 | Q05397 | biochemical FAK kinase activity assay | inhibition, %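 (tested at 7 µM)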 | 97,000 tested, 0.84% active; in the data active = inhibition above about 19%;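 also: 0% = DMSO and 100% = reference compound high control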
Plk1 PBD FP: Plk1 (human) PBD binding inhibition. inhibition, %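 (tested at about 20 µM)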. Plk1 PBD phosphopeptide binding, fluorescence polarization. P53350. 97,000 tested, 0.13% active; in the data active = inhibition above about 34%, passing the limit was not always enough
EphB4 ephrin blk: antagonists of human EphB4-ephrin-B2 interaction | P54760 | EphB4 LBD / TNYL-RAW-Alexa532 peptide, fluorescence polarization | inhibition, % at 7 µM | 97,000 tested, 0.15% active;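 active = inhibition above the screen-wide mean inhibition plus 3 SD, cut at about 15% in these data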;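 also: 0% = DMSO wells and 100% = excess unlabeled TNYL-RAW peptide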
An asterisk follows results filed as active; [ ] = remark or other dose.

What do the screens show for `COc1ccc(NC(=S)NC(NC(=O)c2ccc(Cl)cc2Cl)C(Cl)(Cl)Cl)c([N+](=O)[O-])c1` (centres undefined)?
Cav3 T inh: -5.1*; PLK1 kinase inh: 1; Rev-RRE block: 6; FAK blocker: 8; Plk1 PBD FP: 19; EphB4 ephrin blk: -1

How did Cc1c(C(=O)NCCC2=CCCCC2)oc2ccc(S(=O)(=O)N3CCOCC3)cc12 do in these assays?
Cav3 T inh: -4.1*; PLK1 kinase inh: 3; Rev-RRE block: 2; FAK blocker: -1; Plk1 PBD FP: -2; EphB4 ephrin blk: -7

What do the screens show for `COCc1nnc(NC(=O)CSCc2ccccc2)s1`?
Cav3 T inh: 0.0025; PLK1 kinase inh: -1; Rev-RRE block: 6; FAK blocker: 8; Plk1 PBD FP: 9; EphB4 ephrin blk: 4

How did Cc1nc(C(=O)N(C)C)nn1-c1cc(Cl)cc(Cl)c1 do in these assays?
Cav3 T inh: 1.1; PLK1 kinase inh: -9; Rev-RRE block: 3; FAK blocker: -4; Plk1 PBD FP: -30; EphB4 ephrin blk: 0

What do the screens show for `Cc1cc(C)n(-c2nnc(C)n2/N=C/c2cc(Br)ccc2OCc2ccccc2)n1`?
Cav3 T inh: -6.9*; PLK1 kinase inh: -19; Rev-RRE block: 5; FAK blocker: 2; Plk1 PBD FP: -22; EphB4 ephrin blk: -6

How did CN(CC1CCCO1)S(=O)(=O)c1ccc(C(=O)Nc2nc(-c3ccccn3)cs2)cc1 (centres undefined) do in these assays?
Cav3 T inh: -3.9; PLK1 kinase inh: 2; Rev-RRE block: 8; FAK blocker: -4; Plk1 PBD FP: -3; EphB4 ephrin blk: 1

Results for O=C(NCc1ccccc1)c1onc(CSc2ccc(F)c(F)c2)c1C(=O)NCc1ccccc1 ?
Cav3 T inh: 0.2

What do the screens show for `COc1ccccc1/C=N/n1c(C)nnc1-n1nc(C)cc1C`?
Cav3 T inh: -0.03; PLK1 kinase inh: 7; Rev-RRE block: -1; FAK blocker: -2; Plk1 PBD FP: -23; EphB4 ephrin blk: -3

Results for O=c1c2ccccc2nnn1CSc1nnc(C2COc3ccccc3O2)n1-c1ccccc1 (centres undefined) ?
Cav3 T inh: -6.1*

What do the screens show for `CCCNC(=O)c1c(CSc2ccc(Cl)cc2)noc1C(=O)NCc1ccccc1`?
Cav3 T inh: -2.7

What do the screens show for `Cc1nn(-c2ccc(Cl)cc2Cl)c(=O)c2ccccc12`?
Cav3 T inh: 0.51; PLK1 kinase inh: 0; Rev-RRE block: 2; FAK blocker: 0; Plk1 PBD FP: -16; EphB4 ephrin blk: -1

Results for Cc1ccc2nc(/C(C#N)=C\c3cc(C)n(-c4cccc([N+](=O)[O-])c4)c3C)[nH]c2c1 ?
Cav3 T inh: -6.1*; PLK1 kinase inh: -35; Rev-RRE block: 12; FAK blocker: 9; Plk1 PBD FP: -5; EphB4 ephrin blk: 4

What do the screens show for `O=C(CSc1nnc(C2COc3ccccc3O2)o1)N1CCCc2ccccc21` (centres undefined)?
Cav3 T inh: -10*; PLK1 kinase inh: 4; Rev-RRE block: 2; FAK blocker: -6; Plk1 PBD FP: -29; EphB4 ephrin blk: -2

Results for Cc1cc(C(=O)CSc2nnc(-c3cccs3)o2)c(C)n1-c1ccccc1 ?
Cav3 T inh: -5.1*

Results for Cc1cc(NC(=O)CSc2nc3cc(Cl)ccc3s2)no1 ?
Cav3 T inh: -0.14; PLK1 kinase inh: -18; Rev-RRE block: 11; FAK blocker: 1; Plk1 PBD FP: 14; EphB4 ephrin blk: -2

How did O=C(N/N=C\c1ccc(Sc2ccccn2)o1)c1cccc(F)c1 do in these assays?
Cav3 T inh: 1.2; PLK1 kinase inh: 6; Rev-RRE block: 0; FAK blocker: -4; Plk1 PBD FP: -10; EphB4 ephrin blk: -1

How did CC(=O)c1cccc(NC(=O)C(OC(=O)/C=C/c2ccc3c(c2)OCO3)c2ccccc2)c1 (centres undefined) do in these assays?
Cav3 T inh: -2.6; PLK1 kinase inh: -11; Rev-RRE block: 16; FAK blocker: 1; Plk1 PBD FP: 8; EphB4 ephrin blk: 5

Results for COc1ccc(S(=O)(=O)N2CCC(n3cnc4cc(C(F)(F)F)ccc43)CC2)cc1 ?
Cav3 T inh: -6.2*
